Measured values taken from publication PMC6585766 (Clinical Pharmacology in Drug Development, 2018).
Entries after “also recorded” stand apart in the source; their conditions may differ. Read-outs that look alike come from different tables or passages of the source.

Experiments:
[1] = patients with relapsed and refractory multiple myeloma; cited from earlier work
Safety assessment = format: in vivo, human; details: single oral 4-mg dose
In short: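 Open-label, multicentre study in male subjects (healthy, mild, moderate or severe hepatic impairment) given a single oral 4-mg dose. Adverse events were recorded from consent through a follow-up telephone call 7 ± 1 days after dosing, plus any reported within 28 days. Physical exams, vital signs, 12-lead ECGs and clinical laboratory tests were also done. TEAEs were tabulated by system organ class and preferred term, each subject counted once per event.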

[2] = administered during the period of organogenesis; no reference given; cited from earlier work
[3] = heavy smokers (approximately 25 cigarettes per day); ref data on file; cited from earlier work
[4] = format: in vivo, human; details: for AUC / AUC(0-inf) / Cmax / half-life / Tmax: human, plasma, po, 4 mg; for AUC / AUC(0-inf) / Cmax / Tmax / CL/F / AUC0‐t, Ratio (%) of Geometric Mean (Impaired vs Healthy) / AUC, Ratio (%) of Geometric Mean (Impaired vs Healthy) / Cmax, Ratio (%) of Geometric Mean (Impaired vs Healthy) / tmax, Median Difference (Impaired– Healthy): single oral 4-mg dose; for AUC(0-inf): AUC (time 0 extrapolated to infinity); for half-life: t1/2, single oral 4-mg dose; for AUC0‐t, Ratio (%) of Geometric Mean (Impaired vs Healthy) / AUC, Ratio (%) of Geometric Mean (Impaired vs Healthy) / Cmax, Ratio (%) of Geometric Mean (Impaired vs Healthy): ANOVA; for tmax, Median Difference (Impaired– Healthy): nonparametric method
In short: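 Male subjects (8 per group: healthy, mild, moderate, severe hepatic impairment) received a single oral 4-mg dose. Water was withheld from 60 min pre-dose to 2 h post-dose, food until at least 4 h post-dose, and CYP1A2/CYP3A modulators from 14 days prior. Plasma was sampled pre-dose to 48 h and assayed by validated LC-MS/MS. Noncompartmental parameters used actual sampling times. ANOVA (group as fixed effect) gave geometric mean ratios with 90% CI versus matched healthy subjects.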

[5] = fed vs fasted; ref data on file; cited from earlier work
[6] = human, cited from earlier work
[7] = cited from earlier work
[8] = severe hepatic impairment group, 1 subject
[9] = group 1 healthy subjects, n = 8, arithmetic mean (SD)
[10] = group 2 severe hepatic impairment, n = 8, arithmetic mean (SD)
[11] = group 3 moderate hepatic impairment, n = 8, arithmetic mean (SD)
[12] = group 4 mild hepatic impairment, n = 8, arithmetic mean (SD)

Nc1cccc2c1C(=O)N(C1CCC(=O)NC1=O)C2=O (centres unmarked) [Pomalidomide]
nonrenal routes as share of pomalidomide total body clearance [1]: approximately 70%
total number of TEAEs (Safety assessment; all 32 subjects): 8
clinically significant clinical laboratory, vital sign, or ECG results (Safety assessment; all subjects): No subject had a clinical laboratory, vital sign, or ECG result that was considered clinically significant or reported as a TEAE
deaths, SAEs, TEAEs leading to discontinuation (Safety assessment; all subjects): No deaths, SAEs, or TEAEs leading to discontinuation were reported; also recorded: No deaths or other SAEs were reported and no subjects were discontinued; also recorded: no deaths and no subject discontinued due to a TEAE
severity of TEAEs (Safety assessment; all subjects): All TEAEs were mild in severity except for 1 subject in the moderate hepatic impairment group with the moderate TEAE of bronchitis
TEAEs reported (Safety assessment; healthy subjects): No TEAEs
safety and tolerability (Safety assessment; healthy subjects and subjects with severe, moderate, or mild hepatic impairment): safe and well tolerated
subjects reporting at least 1 TEAE related to pomalidomide (Safety assessment; mild hepatic impairment group, 2 subjects): 25.0%
subjects reporting TEAEs (Safety assessment; mild hepatic impairment group, 4 subjects): 50.0%
subjects reporting TEAEs (Safety assessment; moderate hepatic impairment group, 1 subject): 12.5%
subjects reporting at least 1 TEAE related to pomalidomide (Safety assessment; overall, 3 subjects (diarrhea, nausea, headache, flushing)): 9.4%
subjects reporting TEAEs (Safety assessment; overall, 6 of 32 subjects): 18.8%
subjects reporting TEAEs (Safety assessment; [8]): 12.5%
subjects reporting at least 1 TEAE related to pomalidomide (Safety assessment; [8]): 12.5%
teratogenicity [2]: teratogenic
AUC lower in heavy smokers than in nonsmokers [3]: 30%
Cmax higher in heavy smokers than in nonsmokers [3]: 14.4%
AUC ([4]; AUC0‐t, Geometric Mean, healthy, N = 8): 481 ng·h/mL
AUC ([4]; AUC0‐t, Geometric Mean, mild hepatic impairment, N = 8): 693 ng·h/mL
AUC ([4]; AUC0‐t, Geometric Mean, moderate hepatic impairment, N = 8): 725 ng·h/mL
AUC ([4]; AUC0‐t, Geometric Mean, severe hepatic impairment, N = 8): 762 ng·h/mL
AUC ([4]; AUC0‐t, group 1 healthy subjects, n = 8, arithmetic mean (SD)): 493 ng·h/mL
AUC ([4]; AUC0‐t, group 2 severe hepatic impairment, n = 8, arithmetic mean (SD)): 822 ng·h/mL
AUC ([4]; AUC0‐t, group 3 moderate hepatic impairment, n = 8, arithmetic mean (SD)): 764 ng·h/mL
AUC ([4]; AUC0‐t, group 4 mild hepatic impairment, n = 8, arithmetic mean (SD)): 728 ng·h/mL
AUC(0-inf) [4, 9]: 498 ng·h/mL
AUC(0-inf) [4, 10]: 908 ng·h/mL
AUC(0-inf) [4, 11]: 810 ng·h/mL
AUC(0-inf) [4, 12]: 787 ng·h/mL
AUC ([4]; AUC, Geometric Mean, healthy, N = 8): 486 ng·h/mL
AUC ([4]; AUC, Geometric Mean, mild hepatic impairment, N = 8): 734 ng·h/mL
AUC ([4]; AUC, Geometric Mean, moderate hepatic impairment, N = 8): 764 ng·h/mL
AUC ([4]; AUC, Geometric Mean, severe hepatic impairment, N = 8): 833 ng·h/mL
Cmax ([4]; Geometric Mean, healthy, N = 8): 59.2 ng/mL
Cmax ([4]; Geometric Mean, mild hepatic impairment, N = 8): 55.8 ng/mL
Cmax ([4]; Geometric Mean, moderate hepatic impairment, N = 8): 56.2 ng/mL
Cmax ([4]; Geometric Mean, severe hepatic impairment, N = 8): 44.9 ng/mL
Cmax [4, 10]: 49.1 ng/mL
Cmax [4, 12]: 56.2 ng/mL
half-life [4, 10]: 12.7 h
half-life [4, 11]: 10.1 h
half-life [4, 12]: 10.3 h
Tmax ([4]; Geometric Mean, healthy, N = 8, Table 4): 1.5 h
Tmax ([4]; Geometric Mean, mild hepatic impairment, N = 8, Table 4): 2.25 h
Tmax ([4]; Geometric Mean, moderate hepatic impairment, N = 8, Table 4): 2.38 h
Tmax ([4]; Geometric Mean, severe hepatic impairment, N = 8, Table 4): 2.5 h
Tmax ([4]; group 1 healthy subjects, n = 8, median (min, max)): 1.5 h
Tmax ([4]; group 2 severe hepatic impairment, n = 8, median (min, max)): 2.5 h
Tmax ([4]; group 3 moderate hepatic impairment, n = 8, median (min, max)): 2.25 h
Tmax ([4]; group 4 mild hepatic impairment, n = 8, median (min, max)): 2 h
increase of pomalidomide exposure ([4]; mild hepatic impairment vs healthy): approximately 50%
increase of pomalidomide exposure ([4]; moderate hepatic impairment vs healthy): approximately 60%
increase of pomalidomide exposure ([4]; severe hepatic impairment vs healthy): approximately 70%
CL/F [4, 9]: 8.4 (1.9) L/h
CL/F [4, 10]: 5.4 (3.3) L/h
CL/F [4, 11]: 5.6 (2.6) L/h
CL/F [4, 12]: 5.8 (2.2) L/h
AUC0‐t, Ratio (%) of Geometric Mean (Impaired vs Healthy) ([4]; mild vs healthy): 143.9%
AUC, Ratio (%) of Geometric Mean (Impaired vs Healthy) ([4]; mild vs healthy): 151.2%
Cmax, Ratio (%) of Geometric Mean (Impaired vs Healthy) ([4]; mild vs healthy): 94.2%
tmax, Median Difference (Impaired– Healthy) ([4]; mild vs healthy): 1.0 h
AUC0‐t, Ratio (%) of Geometric Mean (Impaired vs Healthy) ([4]; moderate vs healthy): 150.6%
AUC, Ratio (%) of Geometric Mean (Impaired vs Healthy) ([4]; moderate vs healthy): 157.5%
Cmax, Ratio (%) of Geometric Mean (Impaired vs Healthy) ([4]; moderate vs healthy): 94.8%
tmax, Median Difference (Impaired– Healthy) ([4]; moderate vs healthy): 1.0 h
AUC0‐t, Ratio (%) of Geometric Mean (Impaired vs Healthy) ([4]; severe vs healthy): 158.4%
AUC, Ratio (%) of Geometric Mean (Impaired vs Healthy) ([4]; severe vs healthy): 171.5%
Cmax, Ratio (%) of Geometric Mean (Impaired vs Healthy) ([4]; severe vs healthy): 75.8%
tmax, Median Difference (Impaired– Healthy) ([4]; severe vs healthy): 0.75 h
decrease of AUC by food [5]: 8%
clearance pathway: CYP–mediated hydroxylation with subsequent glucuronidation [6]: 43 % of the dose
unchanged pomalidomide in urine [6]: 2.2 % of the dose
total [14C]‐radioactivity recovered in feces ([6]; oral): 15.5%
total [14C]‐radioactivity recovered in urine ([6]; oral): 72.8%
recovery of total [14C]‐radioactivity ([6]; oral, urine plus feces): approximately 88 % of the administered dose
unchanged pomalidomide in feces ([6]; samples collected during the 96‐hour postdose period): 7.7 % of the dose
clearance pathway: excretion of unchanged drug ([6]; share of the dose): 10%
clearance pathway: glutarimide ring hydrolysis ([6]; share of the dose): 25%
effect on exposure of pomalidomide ([7]; co‐administration of a strong CYP1A2 inhibitor in the presence of a strong CYP3A inhibitor): approximately doubled
effect on exposure to pomalidomide ([7]; co‐administration of a strong CYP3A inhibitor or inducer or a P‐glycoprotein inhibitor): no clinically relevant effect
